Source: ChEMBL document CHEMBL4033779 (J Med Chem, 2018)
Values after ≈ are worked out from the molar mass of the structure shown. One block for each compound: values may come before it.

How the values were obtained:
[1] = system: Simian immunodeficiency virus; experiment: Antiviral activity against SIV; assay type: functional
[2] = system: Human immunodeficiency virus 2; experiment: Antiviral activity against HIV2; assay type: functional
[3] = system: Human immunodeficiency virus 1; experiment: Antiviral activity against HIV-1 isolate CRF01_AE by p24 ELISA; assay type: functional; settings: Human immunodeficiency virus 1, isolate CRF01_AE
[4] = Oral bioavailability in rat dosed as suspension; assay type: ADME, organism-based; settings: in vivo
[5] = system: Human immunodeficiency virus 1; experiment: Antiviral activity against HIV 1 isolate JRFL by single cycle infectivity assay; assay type: functional; settings: Human immunodeficiency virus 1, isolate JRFL
In short: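 HEK293T producer cells cotransfected with a proviral HIV-1 LAI-Δenv-luc plasmid (firefly luciferase in place of env) and an LTR-driven JR-FL env plasmid. The resulting pseudotyped virions complete only one replication round; infection is read out as luciferase signal.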

[6] = system: Human immunodeficiency virus 1; experiment: Antiviral activity against HIV-1 89.6 infected in human PM1 cells harboring dual co-receptors after 4 to 6 days by p24 ELISA; assay type: functional, cell-based; settings: Human immunodeficiency virus 1, 89.6, PM1
[7] = system: Human immunodeficiency virus 1; experiment: Antiviral activity against HIV-1 Bal infected in human PM1 cells harboring CCR5 co-receptor after 4 to 6 days by p24 ELISA; assay type: functional, cell-based; settings: Human immunodeficiency virus 1, Bal
[8] = system: Human immunodeficiency virus 1; experiment: Antiviral activity against HIV-1 isolate CRF02_AG by p24 ELISA; assay type: functional; settings: Human immunodeficiency virus 1, isolate CRF02_AG
[9] = Aqueous solubility of the compound at pH 2 to 9; assay type: physicochemical
[10] = system: Human immunodeficiency virus 1; experiment: Antiviral activity against HIV-1 subtype B by p24 ELISA; assay type: functional; settings: Human immunodeficiency virus 1, subtype B
[11] = system: Human immunodeficiency virus 1; experiment: Antiviral activity against HIV-1 subtype A by p24 ELISA; assay type: functional; settings: Human immunodeficiency virus 1, subtype A
[12] = system: Human immunodeficiency virus 1; experiment: Antiviral activity against HIV-1 isolate CRF_BF by p24 ELISA; assay type: functional; settings: Human immunodeficiency virus 1, isolate CRF_BF
[13] = system: Human immunodeficiency virus 1; experiment: Antiviral activity against HIV-1 JR-FL infected in human PM1 cells harboring CCR5 co-receptor after 4 to 6 days by p24 ELISA; assay type: functional, cell-based; settings: Human immunodeficiency virus 1, JR-FL
[14] = system: Human immunodeficiency virus 1; experiment: Antiviral activity against HIV-1 SF-162 infected in human PM1 cells harboring CCR5 co-receptor after 4 to 6 days by p24 ELISA; assay type: functional, cell-based; settings: Human immunodeficiency virus 1, SF-162
[15] = system: Human immunodeficiency virus 1; experiment: Antiviral activity against HIV-1 RF infected in human MT2 cells harboring CXCR4 co-receptor after 4 to 6 days; assay type: functional, cell-based; settings: Human immunodeficiency virus 1, RF
[16] = system: Human immunodeficiency virus 1; experiment: Antiviral activity against HIV-1 NL4 - 3 infected in human MT2 cells harboring CXCR4 co-receptor after 4 to 6 days; assay type: functional, cell-based; settings: Human immunodeficiency virus 1, NL4 - 3, MT2
[17] = system: Human immunodeficiency virus 1; experiment: Antiviral activity against HIV-1 LAI infected in human MT2 cells harboring CXCR4 co-receptor after 4 to 6 days; assay type: functional, cell-based; settings: Human immunodeficiency virus 1, LAI
[18] = system: Human immunodeficiency virus 1; experiment: Antiviral activity against HIV-1 F1 by p24 ELISA; assay type: functional; settings: Human immunodeficiency virus 1, F1
[19] = system: Human immunodeficiency virus 1; experiment: Antiviral activity against HIV-1 subtype C by p24 ELISA; assay type: functional; settings: Human immunodeficiency virus 1, subtype C
[20] = system: Human immunodeficiency virus 1; experiment: Antiviral activity against HIV-1 subtype F by p24 ELISA; assay type: functional; settings: Human immunodeficiency virus 1, subtype F
[21] = system: Human immunodeficiency virus 1; experiment: Inhibition of [3H]BMS-488043 binding to HIV-1 isolate JRFL gp120 assessed as dissociation half life incubated for 60 mins followed by CD4 addition by scintillation counting method
[22] = system: Rattus norvegicus; experiment: Oral bioavailability in rat assessed as 1-(4-benzoylpiperazin-1-yl)-2-(4-methoxy-7-(3-methyl-1H-1,2,4-triazol-1-yl)-1H-pyrrolo[2,3-c]pyridin-3-yl)ethane-1,2-dione level; assay type: ADME, organism-based; settings: in vivo
[23] = system: Human immunodeficiency virus 1; experiment: Antiviral activity against HIV1 infected in human assessed as decrease in viral load in plasma at 800 mg bid measured on day 8; assay type: functional
In short: (§1)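 Eight-day monotherapy in HIV-1-infected subjects: 800 or 1800 mg given BID with a high-fat meal (n = 12 per arm, placebo n = 6). Plasma viral load was measured on day 8 and reported as mean decline in log10 copies/mL.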

[24] = system: Canis familiaris; experiment: Oral bioavailability in dog assessed as 1-(4-benzoylpiperazin-1-yl)-2-(4-methoxy-7-(3-methyl-1H-1,2,4-triazol-1-yl)-1H-pyrrolo[2,3-c]pyridin-3-yl)ethane-1,2-dione level; assay type: ADME, organism-based, Canis lupus familiaris; settings: in vivo
[25] = Aqueous solubility of the compound at pH 1.5 to 8.2; assay type: physicochemical
In short: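 Aqueous solubility measured over pH 1.5−8.2 at room temperature.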

[26] = system: Rhesus monkey; experiment: Oral bioavailability in monkey assessed as 1-(4-benzoylpiperazin-1-yl)-2-(4-methoxy-7-(3-methyl-1H-1,2,4-triazol-1-yl)-1H-pyrrolo[2,3-c]pyridin-3-yl)ethane-1,2-dione level; assay type: ADME, organism-based, Macaca mulatta; settings: in vivo
[27] = species on record: Homo sapiens; experiment: Half life in human assessed as 1-(4-benzoylpiperazin-1-yl)-2-(4-methoxy-7-(3-methyl-1H-1,2,4-triazol-1-yl)-1H-pyrrolo[2,3-c]pyridin-3-yl)ethane-1,2-dione level; assay type: ADME
[28] = Solubility of the compound in acetonitrile; assay type: physicochemical
[29] = Inhibition of [3H]BMS-488043 binding to HIV-1 isolate JRFL gp120 after 60 mins by scintillation counting method; parameters: species or system Human immunodeficiency virus 1
[30] = system: Human immunodeficiency virus 1; experiment: Inhibition of [3H]BMS-488043 binding to HIV-1 isolate JRFL gp120 assessed as association half life after 60 mins by scintillation counting method
[31] = system: Human immunodeficiency virus 1; experiment: Antiviral activity against HIV-1 3B infected in human MT2 cells harboring CXCR4 co-receptor after 4 to 6 days; assay type: functional, cell-based; settings: Human immunodeficiency virus 1, 3B
[32] = system: Human immunodeficiency virus 1; experiment: Antiviral activity against HIV-1 isolate MN infected in human MT2 cells harboring CXCR4 co-receptor after 4 to 6 days; assay type: functional, cell-based; settings: Human immunodeficiency virus 1, isolate MN
[33] = Half life in human administered as capsule; assay type: ADME; settings: po
[34] = Dissociation constant, pKa of the compound; assay type: physicochemical
[35] = system: Human immunodeficiency virus 1; experiment: Antiviral activity against HIV1 infected in human assessed as decrease in viral load in plasma at 1800 mg bid measured on day 8; assay type: functional; in short: as §1
[36] = Competitive inhibition of soluble CD4 binding to HIV-1 gp120 after 2 hrs by ELISA; parameters: species or system Human immunodeficiency virus 1
[37] = Protein binding in human plasma; assay type: ADME, cell-free; settings: read-out: PPB (converted)
[38] = biological target: Cytochrome P450 3A4 (Homo sapiens, UniProt P08684); experiment: Inhibition of CYP3A4 (unknown origin); assay type: ADME
Sequence of Cytochrome P450 3A4 (P08684 whole entry): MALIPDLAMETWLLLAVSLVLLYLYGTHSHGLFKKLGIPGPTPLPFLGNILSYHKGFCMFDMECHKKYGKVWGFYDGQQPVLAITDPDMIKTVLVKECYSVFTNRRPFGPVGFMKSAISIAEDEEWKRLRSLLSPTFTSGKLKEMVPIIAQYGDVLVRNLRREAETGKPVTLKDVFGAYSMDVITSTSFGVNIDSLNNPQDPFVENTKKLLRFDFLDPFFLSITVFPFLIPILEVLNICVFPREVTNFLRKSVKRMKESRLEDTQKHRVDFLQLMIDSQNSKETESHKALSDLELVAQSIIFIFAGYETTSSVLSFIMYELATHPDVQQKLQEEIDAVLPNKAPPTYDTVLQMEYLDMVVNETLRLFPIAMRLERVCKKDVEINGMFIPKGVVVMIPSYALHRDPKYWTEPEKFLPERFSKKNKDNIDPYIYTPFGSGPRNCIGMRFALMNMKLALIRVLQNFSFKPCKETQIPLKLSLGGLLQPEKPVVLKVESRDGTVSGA

[39] = Aqueous solubility of the compound at pH 7.4; assay type: physicochemical
[40] = Oral bioavailability in rat at 1 mg/kg; assay type: ADME, organism-based; settings: in vivo
In short: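 Rat oral dosing at 1 mpk as a nanosuspension.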

[41] = Oral bioavailability in cynomolgus monkey at 10 mg/kg; assay type: ADME, organism-based, Macaca fascicularis; settings: in vivo
In short: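 Oral dose of 10 mpk given as a solution in PEG 400/ethanol.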

[42] = Aqueous solubility of the compound; assay type: physicochemical; settings: buffer
[43] = species on record: Homo sapiens; experiment: Half life in human assessed as 1-(4-benzoylpiperazin-1-yl)-2-(4,7-dimethoxy-1H-pyrrolo[2,3-c]pyridin-3-yl)ethane-1,2-dione level; assay type: ADME
In short: (§2)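 Healthy volunteers received the phosphonooxymethyl prodrug orally over 25 to 800 mg. Plasma levels of the released parent were followed to derive tmax and t1/2.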

[44] = species on record: Homo sapiens; experiment: Tmax in human assessed as 1-(4-benzoylpiperazin-1-yl)-2-(4,7-dimethoxy-1H-pyrrolo[2,3-c]pyridin-3-yl)ethane-1,2-dione level; assay type: ADME; in short: as §2

SMILES: O=C(C(=O)N1CCN(C(=O)c2ccccc2)CC1)c1c[nH]c2ccccc12
EC50 [1]: > 200000 nM
EC50 [2]: > 200000 nM

SMILES: COc1cnc(-n2cnc(C)n2)c2[nH]cc(C(=O)C(=O)N3CCN(C(=O)c4ccccc4)CC3)c12
EC50 [3]: > 100 nM
bioavailability [4]: 52%
EC50 [5]: 0.14 nM
EC50 [6]: 57.6 nM
EC50 [7]: 1.7 nM
EC50 [8]: 1.77 nM
solubility [9]: 20 µg/mL (≈ 42.2 µM)
EC50 [10]: 0.34 nM
EC50 [11]: 2.24 nM
EC50 [12]: 3.09 nM
EC50 [13]: 0.4 nM
EC50 [14]: 0.5 nM
EC50 [15]: > 2000 nM
EC50 [16]: 2.2 nM
EC50 [17]: 0.7 nM
EC50 [18]: 3.75 nM
EC50 [19]: 1.14 nM
EC50 [20]: 0.1 nM
T1/2 [21]: 7.63 h

SMILES: COc1cnc(-n2cnc(C)n2)c2c1c(C(=O)C(=O)N1CCN(C(=O)c3ccccc3)CC1)cn2COP(=O)(O)O.NC(CO)(CO)CO [FOSTEMSAVIR TROMETHAMINE]
bioavailability [22]: 80 to 122%
Activity [23]: <1 log10/ml
bioavailability [24]: 80 to 122%
solubility [25]: > 11000 µg/mL
bioavailability [26]: 80 to 122%
t1/2 [27]: 1.5 h

SMILES: COc1ncc(OC)c2c(C(=O)C(=O)N3CCN(C(=O)c4ccccc4)CC3)c[nH]c12
Kd [29]: 19.1 nM
T1/2 [30]: 2 to 3 min
EC50 [6]: ≥ 871 nM
EC50 [7]: 23 nM
EC50 [31]: 160 nM
EC50 [13]: 3 nM
Activity [23]: 0.72 log10/ml
EC50 [32]: > 1000 nM
EC50 [14]: 4.7 nM
half-life [33]: 10 h
pKa [34]: 2.9 to 9.3
Activity [35]: 0.96 log10/ml
IC50 [36]: 87 nM
EC50 [15]: > 2000 nM
EC50 [16]: 17.4 nM
EC50 [17]: 4.1 nM
fraction unbound [37]: 0.05
T1/2 [21]: 0.717 h

SMILES: COc1cnc(-n2cc(C)cn2)c2[nH]cc(C(=O)C(=O)N3CCN(C(=O)c4ccccc4)CC3)c12
EC50 [5]: 0.41 nM

SMILES: COc1ccnc2[nH]cc(C(=O)C(=O)N3CCN(C(=O)c4ccccc4)C[C@H]3C)c12
pKa [34]: 2.9 to 9.6
IC50 [36]: 100 nM
fraction unbound [37]: 0.27

SMILES: COc1cnc(OC)c2c1c(C(=O)C(=O)N1CCN(C(=O)c3ccccc3)CC1)cn2COP(=O)(O)O.NCCCC[C@H](N)C(=O)O
t1/2 [43]: 1.5 h
Tmax [44]: 0.5 to 1 h

Now from value to compound:

EC50 [5]: 0.78 nM
SMILES: COc1cnc(-n2ccnn2)c2[nH]cc(C(=O)C(=O)N3CCN(C(=O)c4ccccc4)CC3)c12

solubility [28]: < 500 µg/mL
SMILES: COc1cnc(Br)c2[nH]cc(C(=O)C(=O)N3CCN(C(=O)c4ccccc4)CC3)c12

EC50 [5]: 1.3 nM
SMILES: O=C(C(=O)N1CCN(C(=O)c2ccccc2)CC1)c1c[nH]c2c(-c3ncon3)ncc(F)c12

IC50 [38]: 1000 nM
EC50 [5]: 0.21 nM
SMILES: COc1cnc(-n2cncn2)c2[nH]cc(C(=O)C(=O)N3CCN(C(=O)c4ccccc4)CC3)c12

solubility [39]: 7 µg/mL (≈ 15.6 µM)
SMILES: O=C(C(=O)N1CCN(C(=O)c2ccccc2)CC1)c1c[nH]c2c(-n3ccnn3)ncc(F)c12

bioavailability [40]: 4%
bioavailability [41]: 100%
solubility [42]: 5 µg/mL (≈ 13.2 µM)
SMILES: O=C(C(=O)N1CCN(C(=O)c2ccccc2)CC1)c1c[nH]c2cccc(F)c12

EC50 [5]: 0.11 nM
SMILES: COc1cnc(-n2ccc(C)n2)c2[nH]cc(C(=O)C(=O)N3CCN(C(=O)c4ccccc4)CC3)c12
